Legend:
[1] = target: T1, Orexin receptor type 2 (Homo sapiens) (UniProt O43614); assay: (§1) Antagonist activity at human Gq-coupled HCRTR2 expressed in CHOK1 cells assessed as inhibition in Orexin A-induced beta-arrestin 2 recruitment at 20 uM incubated for 30 mins followed by Orexin A addition and measured after 90 or 180 mins by pathhunter beta-arrestin assay relative to control; assay type: cell-based
T1 sequence (whole entry): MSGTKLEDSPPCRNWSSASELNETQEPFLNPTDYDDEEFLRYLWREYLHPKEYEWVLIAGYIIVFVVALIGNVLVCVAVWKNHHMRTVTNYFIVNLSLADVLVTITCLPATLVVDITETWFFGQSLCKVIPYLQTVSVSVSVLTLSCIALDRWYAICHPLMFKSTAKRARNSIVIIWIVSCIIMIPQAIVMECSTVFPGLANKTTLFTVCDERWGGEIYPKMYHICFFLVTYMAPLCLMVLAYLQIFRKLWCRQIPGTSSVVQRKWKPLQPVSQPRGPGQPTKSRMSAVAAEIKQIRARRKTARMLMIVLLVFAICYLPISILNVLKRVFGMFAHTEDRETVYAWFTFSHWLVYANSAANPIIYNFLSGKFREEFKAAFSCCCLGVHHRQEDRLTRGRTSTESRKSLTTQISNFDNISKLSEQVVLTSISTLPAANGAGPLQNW
Method in brief: (§2)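 PathHunter beta-arrestin recruitment, antagonist mode, run at DiscoverX. Cells seeded and held at 37 °C, then preincubated with test sample for 30 min at 37 °C or room temperature (1% vehicle). Agonist then added at EC80 for 90 or 180 min. IC50 comes from concentration–response runs in the same format.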

[2] = target: Cannabinoid receptor 1 (Homo sapiens, UniProt P21554); assay: Antagonist activity at human Gi/o-coupled CNR1 expressed in CHOK1 cells assessed as inhibition in CP55940-induced beta-arrestin 2 recruitment at 20 uM incubated for 30 mins followed by CP55940 addition and measured after 90 or 180 mins by pathhunter beta-arrestin assay relative to control; assay type: cell-based; method in brief: as §2
Cannabinoid receptor 1, sequence (P21554 whole entry): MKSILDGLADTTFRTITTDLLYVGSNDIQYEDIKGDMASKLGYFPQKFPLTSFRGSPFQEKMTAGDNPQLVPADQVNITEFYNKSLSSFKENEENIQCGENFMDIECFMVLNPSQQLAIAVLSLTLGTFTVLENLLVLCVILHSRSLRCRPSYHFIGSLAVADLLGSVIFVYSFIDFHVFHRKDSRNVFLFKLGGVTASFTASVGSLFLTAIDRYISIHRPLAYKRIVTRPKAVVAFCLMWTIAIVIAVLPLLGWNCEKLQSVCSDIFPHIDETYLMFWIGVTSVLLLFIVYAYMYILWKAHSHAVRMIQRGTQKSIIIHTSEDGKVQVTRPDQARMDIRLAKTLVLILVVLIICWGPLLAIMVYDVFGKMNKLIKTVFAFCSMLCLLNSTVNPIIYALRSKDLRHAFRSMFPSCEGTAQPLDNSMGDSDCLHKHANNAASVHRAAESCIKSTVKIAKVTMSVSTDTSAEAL

[3] = target: T2, Glucose-dependent insulinotropic receptor (Homo sapiens) (UniProt Q8TDV5); assay: Antagonist activity at human GPR119 assessed as inhibition in oleoylethanolamide-induced beta-arrestin 2 recruitment at 20 uM incubated for 30 mins followed by oleoylethanolamide addition and measured after 90 or 180 mins by pathhunter beta-arrestin assay relative to control; method in brief: as §2
T2 sequence (whole entry): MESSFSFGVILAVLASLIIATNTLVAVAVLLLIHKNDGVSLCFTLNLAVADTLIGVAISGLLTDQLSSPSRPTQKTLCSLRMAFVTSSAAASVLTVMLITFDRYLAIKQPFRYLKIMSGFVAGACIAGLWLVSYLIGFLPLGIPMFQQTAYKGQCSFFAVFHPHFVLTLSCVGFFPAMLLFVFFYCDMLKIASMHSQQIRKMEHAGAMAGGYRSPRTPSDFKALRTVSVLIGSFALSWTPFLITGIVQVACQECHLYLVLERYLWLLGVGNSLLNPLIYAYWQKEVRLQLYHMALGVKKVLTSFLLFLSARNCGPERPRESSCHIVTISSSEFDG

[4] = target: D(2) dopamine receptor (Homo sapiens) (UniProt P14416); assay: Antagonist activity at human Gi/o-coupled DRD2L expressed in CHOK1 cells assessed as inhibition in dopamine-induced beta-arrestin 2 recruitment at 20 uM incubated for 30 mins followed by dopamine addition and measured after 90 or 180 mins by pathhunter beta-arrestin assay relative to control; assay type: cell-based; method in brief: as §2
D(2) dopamine receptor (Homo sapiens), sequence (P14416 whole entry): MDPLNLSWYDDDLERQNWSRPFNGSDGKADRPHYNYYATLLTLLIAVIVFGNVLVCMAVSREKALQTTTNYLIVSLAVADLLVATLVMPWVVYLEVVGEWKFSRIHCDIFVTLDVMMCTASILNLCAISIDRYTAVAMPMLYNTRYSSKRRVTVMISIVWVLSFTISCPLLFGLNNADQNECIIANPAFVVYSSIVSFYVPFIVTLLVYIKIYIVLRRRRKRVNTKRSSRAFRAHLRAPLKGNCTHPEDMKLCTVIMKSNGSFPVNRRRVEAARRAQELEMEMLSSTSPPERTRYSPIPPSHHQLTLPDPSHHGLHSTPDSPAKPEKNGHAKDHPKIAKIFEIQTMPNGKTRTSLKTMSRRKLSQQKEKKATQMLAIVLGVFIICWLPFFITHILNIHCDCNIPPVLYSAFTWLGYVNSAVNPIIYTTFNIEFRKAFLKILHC

[5] = target: T3, Prolactin-releasing peptide receptor (Homo sapiens) (UniProt P49683); assay: as §1, with “PRLHR” for “HCRTR2”, “prolactin releasing peptide (1 to 31)-induced” for “Orexin A-induced”, “prolactin releasing peptide (1 to 31)” for “Orexin A”; assay type: cell-based; method in brief: as §2
T3 sequence (whole entry): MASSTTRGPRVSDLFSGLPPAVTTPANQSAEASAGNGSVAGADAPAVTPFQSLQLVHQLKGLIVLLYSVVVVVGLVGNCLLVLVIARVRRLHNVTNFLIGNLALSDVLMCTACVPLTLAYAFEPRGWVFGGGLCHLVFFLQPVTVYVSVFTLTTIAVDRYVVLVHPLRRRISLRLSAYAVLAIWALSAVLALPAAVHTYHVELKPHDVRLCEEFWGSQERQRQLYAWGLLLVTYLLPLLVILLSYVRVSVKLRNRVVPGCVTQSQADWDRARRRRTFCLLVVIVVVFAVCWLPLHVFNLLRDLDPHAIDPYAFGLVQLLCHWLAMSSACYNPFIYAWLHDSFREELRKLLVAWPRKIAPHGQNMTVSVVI

[6] = target: C-C chemokine receptor type 8 (Homo sapiens, UniProt P51685); assay: (§3) Antagonist activity at human CCR8 expressed in CHOK1 cells assessed as inhibition in CCL1-induced beta-arrestin 2 recruitment at 20 uM incubated for 30 mins followed by CCL1 addition and measured after 90 or 180 mins by pathhunter beta-arrestin assay relative to control; assay type: cell-based; method in brief: as §2
C-C chemokine receptor type 8, sequence (P51685 whole entry): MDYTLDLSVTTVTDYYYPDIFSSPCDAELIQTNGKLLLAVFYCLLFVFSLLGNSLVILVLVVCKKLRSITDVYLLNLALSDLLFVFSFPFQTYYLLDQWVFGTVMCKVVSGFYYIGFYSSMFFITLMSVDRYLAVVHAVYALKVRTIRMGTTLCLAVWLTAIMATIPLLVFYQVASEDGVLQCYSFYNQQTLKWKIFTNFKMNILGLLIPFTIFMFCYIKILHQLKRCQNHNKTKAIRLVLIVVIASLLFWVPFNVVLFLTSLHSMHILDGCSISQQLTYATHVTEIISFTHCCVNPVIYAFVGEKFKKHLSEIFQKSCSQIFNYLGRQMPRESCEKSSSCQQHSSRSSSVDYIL

[7] = target: T4, Muscarinic acetylcholine receptor M4 (Homo sapiens) (UniProt P08173); assay: as §3, with “Gs/Gi/o-coupled CHRM4” for “CCR8”, “acetylcholine-induced” for “CCL1-induced”, “acetylcholine” for “CCL1”; assay type: cell-based; method in brief: as §2
T4 sequence (whole entry): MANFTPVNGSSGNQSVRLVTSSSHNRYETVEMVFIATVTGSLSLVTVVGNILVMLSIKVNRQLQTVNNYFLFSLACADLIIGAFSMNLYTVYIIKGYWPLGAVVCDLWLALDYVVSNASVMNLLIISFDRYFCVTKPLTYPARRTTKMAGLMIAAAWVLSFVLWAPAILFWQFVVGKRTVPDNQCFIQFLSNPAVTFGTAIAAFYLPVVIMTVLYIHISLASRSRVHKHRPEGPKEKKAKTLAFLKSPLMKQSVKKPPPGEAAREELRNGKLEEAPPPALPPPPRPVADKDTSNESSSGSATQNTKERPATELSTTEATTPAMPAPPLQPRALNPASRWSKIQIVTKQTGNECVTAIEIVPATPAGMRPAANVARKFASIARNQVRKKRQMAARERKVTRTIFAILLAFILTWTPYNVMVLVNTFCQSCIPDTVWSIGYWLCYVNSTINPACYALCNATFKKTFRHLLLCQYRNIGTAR

[8] = target: Cannabinoid receptor 2 (Homo sapiens, UniProt P34972); assay: Antagonist activity at human Gi/o-coupled CNR2 expressed in CHOK1 cells assessed as inhibition in CP55940-induced beta-arrestin 2 recruitment at 20 uM incubated for 30 mins followed by CP55940 addition and measured after 90 or 180 mins by pathhunter beta-arrestin assay relative to control; assay type: cell-based; method in brief: as §2
Cannabinoid receptor 2, sequence (P34972 whole entry): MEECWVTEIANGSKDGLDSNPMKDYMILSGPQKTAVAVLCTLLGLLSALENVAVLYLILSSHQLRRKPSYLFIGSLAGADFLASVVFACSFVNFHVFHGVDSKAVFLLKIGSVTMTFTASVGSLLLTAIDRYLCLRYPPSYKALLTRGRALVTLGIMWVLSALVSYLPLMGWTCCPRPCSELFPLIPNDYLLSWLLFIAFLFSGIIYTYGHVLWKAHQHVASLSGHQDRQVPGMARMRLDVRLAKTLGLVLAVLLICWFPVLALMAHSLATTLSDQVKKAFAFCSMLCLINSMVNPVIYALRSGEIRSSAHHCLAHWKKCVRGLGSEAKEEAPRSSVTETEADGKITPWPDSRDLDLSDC

[9] = target: Prostacyclin receptor (Homo sapiens, UniProt P43119); assay: Antagonist activity at human Gs-coupled PTGIR assessed as inhibition in beraprost-induced beta-arrestin 2 recruitment at 20 uM incubated for 30 mins followed by beraprost- addition and measured after 90 or 180 mins by pathhunter beta-arrestin assay relative to control; method in brief: as §2
Prostacyclin receptor, sequence (P43119 whole entry): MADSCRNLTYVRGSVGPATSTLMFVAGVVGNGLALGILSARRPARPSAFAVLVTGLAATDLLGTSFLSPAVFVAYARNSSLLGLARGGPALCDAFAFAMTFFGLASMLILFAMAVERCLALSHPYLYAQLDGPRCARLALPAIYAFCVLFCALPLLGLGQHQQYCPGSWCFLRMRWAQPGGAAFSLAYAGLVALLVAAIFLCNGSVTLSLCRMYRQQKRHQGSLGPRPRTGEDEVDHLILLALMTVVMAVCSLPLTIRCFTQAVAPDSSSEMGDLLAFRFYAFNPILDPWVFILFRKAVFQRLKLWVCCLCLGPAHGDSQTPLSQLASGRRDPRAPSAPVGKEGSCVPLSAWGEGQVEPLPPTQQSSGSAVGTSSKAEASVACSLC

[10] = target: C-X-C chemokine receptor type 4 (Homo sapiens) (UniProt P61073); assay: Antagonist activity at human Gi/o-coupled CXCR4 expressed in mouse C2C12 cells assessed as inhibition in CXCL12-induced beta-arrestin 2 recruitment at 20 uM incubated for 30 mins followed by CXCL12 addition and measured after 90 or 180 mins by pathhunter beta-arrestin assay relative to control; assay type: cell-based; method in brief: as §2
C-X-C chemokine receptor type 4 (Homo sapiens), sequence (P61073 whole entry): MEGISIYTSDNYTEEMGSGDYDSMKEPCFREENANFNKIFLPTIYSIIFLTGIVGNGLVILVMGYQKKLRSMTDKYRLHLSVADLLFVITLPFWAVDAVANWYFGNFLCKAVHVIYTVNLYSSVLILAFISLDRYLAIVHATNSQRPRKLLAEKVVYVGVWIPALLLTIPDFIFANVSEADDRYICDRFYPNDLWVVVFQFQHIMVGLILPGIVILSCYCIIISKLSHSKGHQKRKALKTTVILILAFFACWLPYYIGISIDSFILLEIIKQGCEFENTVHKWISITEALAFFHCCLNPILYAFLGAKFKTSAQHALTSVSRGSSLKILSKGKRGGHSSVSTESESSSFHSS

[11] = target: T5, Neuropeptide S receptor (Homo sapiens) (UniProt Q6W5P4); assay: as §1, with “NPSR1b” for “HCRTR2”, “human U2OS” for “CHOK1”, “neuropeptide S-induced” for “Orexin A-induced”, “neuropeptide S” for “Orexin A”; assay type: cell-based; method in brief: as §2
T5 sequence (whole entry): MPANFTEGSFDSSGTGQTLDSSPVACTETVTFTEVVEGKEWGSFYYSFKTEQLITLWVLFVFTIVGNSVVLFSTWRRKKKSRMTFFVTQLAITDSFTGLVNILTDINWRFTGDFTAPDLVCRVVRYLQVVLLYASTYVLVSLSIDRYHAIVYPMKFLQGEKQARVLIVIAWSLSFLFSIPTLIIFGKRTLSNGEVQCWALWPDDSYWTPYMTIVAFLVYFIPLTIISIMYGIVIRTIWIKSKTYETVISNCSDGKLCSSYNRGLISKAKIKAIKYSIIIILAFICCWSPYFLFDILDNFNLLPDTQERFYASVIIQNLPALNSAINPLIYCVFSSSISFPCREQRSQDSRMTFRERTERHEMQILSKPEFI

[12] = target: Histamine H1 receptor (Homo sapiens) (UniProt P35367); details: at 20 µM
Histamine H1 receptor (Homo sapiens), sequence (P35367 whole entry): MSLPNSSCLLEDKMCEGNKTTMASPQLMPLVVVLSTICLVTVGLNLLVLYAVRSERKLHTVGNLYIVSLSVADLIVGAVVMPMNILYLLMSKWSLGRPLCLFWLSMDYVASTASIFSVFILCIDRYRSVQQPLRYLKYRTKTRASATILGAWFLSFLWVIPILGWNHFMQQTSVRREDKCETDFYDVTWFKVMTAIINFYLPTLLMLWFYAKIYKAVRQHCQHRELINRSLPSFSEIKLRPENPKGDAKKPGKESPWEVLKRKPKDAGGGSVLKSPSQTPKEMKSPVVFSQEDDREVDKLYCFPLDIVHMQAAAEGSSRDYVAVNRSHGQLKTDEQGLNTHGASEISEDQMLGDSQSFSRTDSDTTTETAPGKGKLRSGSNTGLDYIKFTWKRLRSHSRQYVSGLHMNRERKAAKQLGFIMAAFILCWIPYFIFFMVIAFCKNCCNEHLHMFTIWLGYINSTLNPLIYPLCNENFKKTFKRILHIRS

| inhibition [1] | inhibition [2] | inhibition [3] | inhibition [4] | inhibition [5] | inhibition [6] | inhibition [7] | inhibition [8] | inhibition [9] | inhibition [10] | inhibition [11] | inhibition [12] | Compound |
| --- | --- | --- | --- | --- | --- | --- | --- | --- | --- | --- | --- | --- |
| 9% | 35% | 8% | 102% | 1% | 5% | 4% | 20% | 8% | 21% | -3% | – | COC(=O)[C@@H]1[C@H]2C[C@H]3c4[nH]c5ccccc5c4CCN3C[C@@H]2CC[C@@H]1O |
| 10% | 26% | 35% | 11% | 70% | 65% | 67% | 39% | 84% | 40% | 24% | 16% | CC[C@@]12C=C(C(=O)OC)n3c(c(c4ccccc43)CCN(/C=C/C(=O)OC)CCC1)[C@@H]2c1ccc(O)cc1 |
| 16% | 0% | 5% | -5% | -7% | 6% | 22% | 13% | 22% | -10% | -10% | -3% | CC[C@]12CCCN3CC[C@]4(C(=O)c5ccccc5N4C(=O)C1)[C@@H]32 |
